The record followed here is ChEMBL document CHEMBL1155277, “Synthesis of new 4-isopropylthiazole hydrazide analogs and some derived clubbed triazole, oxadiazole ring systems--a novel class of potential antibacterial, antifungal and antitubercular agents” (Eur J Med Chem, 2009).

Data set [1] has as its system Aspergillus niger. Briefly: Antimicrobial activity against Aspergillus niger ATCC 6275 after 24 hrs by broth microdilution method. The format is functional. Conditions: ATCC 6275, 24 h; call rule not given here. The method, boiled down: (§1)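 Broth microdilution in tubes. Compounds were dissolved at 10 mg in 1 mL DMSO and diluted in Mueller-Hinton Broth for bacteria or Sabouraud Liquid Medium for yeasts and A. niger. Final concentrations were 1–500 µg/mL (1, 2, 4, 8, 16, 31.25, 62.5, 125, 250, 500), with DMSO at most 1% v/v. Inoculum was 10^5 cfu/mL, incubated at 37 °C for 24 h. MIC was the lowest concentration giving complete growth inhibition. Media and media-plus-DMSO served as growth controls.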
For orientation: In broth dilution the organism is exposed to a series of concentrations in liquid medium.

Data set [2] deals with Enterococcus faecalis. Kind of data set: Antimicrobial activity against Streptococcus faecalis ATCC 14506 after 24 hrs by broth microdilution method. Conditions: ATCC 14506, 24 h. In kind it is functional. The method, boiled down: as §1
Data set [3] has as its system Saccharomyces cerevisiae. Kind of data set: Antimicrobial activity against Saccharomyces cerevisiae ATCC 9763 after 24 hrs by broth microdilution method. The format is functional. The following applies: ATCC 9763, 24 h. The method, boiled down:
as §1

In data set [4] the test system is Pseudomonas aeruginosa. Briefly: Antimicrobial activity against Pseudomonas aeruginosa ATCC 10145 after 24 hrs by broth microdilution method. In kind it is functional. The following applies: ATCC 10145, 24 h. The method, boiled down:
as §1

Data set [5] relates to Candida tropicalis. Kind of data set: Antimicrobial activity against Candida tropicalis ATCC 1369 after 24 hrs by broth microdilution method. The format is functional. The following applies: ATCC 1369, 24 h. The method, boiled down: as §1
The subject of data set [6] is Mycobacterium tuberculosis. Briefly: Antitubercular activity against Mycobacterium tuberculosis H37Rv after 21 days by broth dilution assay. In kind it is functional. Conditions: 504 h. The method, boiled down: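 H37Rv frozen stock in Middlebrook 7H9 broth with 10% albumin-dextrose-catalase and 0.2% glycerol, thawed and diluted to 10⁵ cfu mL⁻¹. Compounds dissolved in DMSO, diluted in broth (final DMSO 1.3%). U-tubes inoculated, incubated 37 °C for 21 days. Growth scored visually against drug-free and inoculum-free controls and isoniazid. MIC = lowest concentration inhibiting […] of starting population.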

Data set [7] deals with Klebsiella pneumoniae. Briefly: Antimicrobial activity against Klebsiella pneumoniae ATCC 10031 after 24 hrs by broth microdilution method. In kind it is functional. The following applies: ATCC 10031, 24 h. The method, boiled down: as §1
Data set [8] deals with Escherichia coli. Kind of data set: Antimicrobial activity against Escherichia […] after 24 hrs by broth microdilution method. In kind it is functional. In short, it runs like this:
as §1

The test system of data set [9] is Bacillus subtilis. Briefly: Antimicrobial activity against Bacillus subtilis ATCC 60511 after 24 hrs by broth microdilution method. The format is functional. The following applies: ATCC 60511, 24 h. The method, boiled down:
as §1

Data set [10] concerns Staphylococcus aureus. Briefly: Antimicrobial activity against Staphylococcus aureus ATCC 11632 after 24 hrs by broth microdilution method. Conditions: ATCC 11632, 24 h. The format is functional. In short, it runs like this: as §1
Data set [11] deals with A549. Kind of data set: Cytotoxicity against human A549 cell at 250 uM by MTT assay relative to control. In kind it is cell-based. Conditions: a549, 250 µM. The method, boiled down: (§2)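 A549 lung adenocarcinoma cells were grown with 10% and 0.2% FBS. Compounds were held as 10 mM DMSO stocks and diluted in culture medium; cells were treated at 250 µM. Viability was read by MTT reduction against untreated cells and a DMSO vehicle control. The work was done as two experiments, each with triplicate readings.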

Data set [12] deals with A549. Kind of data set: Cytotoxicity against human A549 cell at 250 uM by MTT assay. In kind it is cell-based. The following applies: a549, 250 µM. In short, it runs like this: as §2
A general note: Formazan colour is commonly taken as a measure of viable cells.

Values after ≈ are worked out from the molar mass of the structure shown.

In the case of `CC(C)c1csc(C(=O)N/N=C/c2cccc(Cl)c2Cl)n1`, the minimum inhibitory concentration (MIC) in [1] was 125 µg/mL (≈ 365 µM); in data set [2], 31.2 µg/mL (≈ 91.3 µM); in data set [3], 16 µg/mL (≈ 46.7 µM); in [4], 31.2 µg/mL (≈ 91.3 µM); in data set [5] it was 31.2 µg/mL (≈ 91.3 µM); in [6], 125 µg/mL (≈ 365 µM). In addition, the minimal inhibitory concentration (MIC) in data set [7] is 31.2 µg/mL (≈ 91.3 µM); in data set [8] it was 16 µg/mL (≈ 46.7 µM); in data set [9], 31.2 µg/mL (≈ 91.3 µM); in [10] it was 250 µg/mL (≈ 730 µM).
With `COc1cc(C2OC(c3nc(C(C)C)cs3)=NN2C(C)=O)cc(OC)c1OC` (stereo not drawn), the MIC in data set [1] was found to be 16 µg/mL (≈ 39.5 µM); in data set [2] it was 16 µg/mL (≈ 39.5 µM); in [3], 31.2 µg/mL (≈ 77.1 µM); in data set [4], 16 µg/mL (≈ 39.5 µM); in data set [5] it was 16 µg/mL (≈ 39.5 µM); in data set [6], 31.2 µg/mL (≈ 77.1 µM). The MIC in data set [7] was determined as 31.2 µg/mL (≈ 77.1 µM); in data set [8] it was 31.2 µg/mL (≈ 77.1 µM); in [9] it was 16 µg/mL (≈ 39.5 µM); in data set [10], 62.5 µg/mL (≈ 154 µM). The molecule also yielded an Activity in data set [11] of 50%.
Turning to `CC(=O)N1N=C(c2nc(C(C)C)cs2)OC1c1cccc(Cl)c1Cl` (stereo not drawn), the MIC in data set [1] came out at 31.2 µg/mL (≈ 81.3 µM); in data set [2], 16 µg/mL (≈ 41.6 µM); in [3] it was 16 µg/mL (≈ 41.6 µM); in [4] it was 31.2 µg/mL (≈ 81.3 µM); in data set [5], 16 µg/mL (≈ 41.6 µM); in data set [6], 62.5 µg/mL (≈ 163 µM). In addition, the minimum inhibitory concentration (MIC) in data set [7] is 125 µg/mL (≈ 325 µM); in data set [8], 125 µg/mL (≈ 325 µM); in data set [9] it was 16 µg/mL (≈ 41.6 µM); in [10], 125 µg/mL (≈ 325 µM).
As for `CC(C)c1csc(-c2nnc(S)n2N)n1`, the MIC in [1] came out at 8 µg/mL (≈ 33.1 µM); in data set [2], 31.2 µg/mL (≈ 129 µM); in data set [3], 16 µg/mL (≈ 66.3 µM); in data set [4], 16 µg/mL (≈ 66.3 µM); in data set [5], 8 µg/mL (≈ 33.1 µM); in data set [6], 8 µg/mL (≈ 33.1 µM). Besides, the MIC was 31.2 µg/mL (≈ 129 µM) in data set [7], 31.2 µg/mL (≈ 129 µM) in [8], 8 µg/mL (≈ 33.1 µM) in [9] and 125 µg/mL (≈ 518 µM) in [10]. This molecule also gave an Activity in data set [11] of 50%.
Take `CC(=O)N1N=C(c2nc(C(C)C)cs2)OC1c1ccc([N+](=O)[O-])cc1` (stereo not drawn): the MIC was 31.2 µg/mL (≈ 86.7 µM) in data set [1]; 125 µg/mL (≈ 347 µM) in data set [2]; 500 µg/mL (≈ 1390 µM) in data set [3]; 125 µg/mL (≈ 347 µM) in data set [4]; 125 µg/mL (≈ 347 µM) in data set [5]; 62.5 µg/mL (≈ 173 µM) in [6]. The minimal inhibitory concentration (MIC) turned out to be 125 µg/mL (≈ 347 µM) in [7], 250 µg/mL (≈ 694 µM) in data set [8], 250 µg/mL (≈ 694 µM) in [9] and 125 µg/mL (≈ 347 µM) in data set [10].
For `CC(=O)N1N=C(c2nc(C(C)C)cs2)OC1c1ccccc1` (stereo not drawn), the MIC stood at 16 µg/mL (≈ 50.7 µM) in data set [1]; 62.5 µg/mL (≈ 198 µM) in data set [2]; 31.2 µg/mL (≈ 99.1 µM) in [3]; 16 µg/mL (≈ 50.7 µM) in data set [4]; 16 µg/mL (≈ 50.7 µM) in data set [5]; 31.2 µg/mL (≈ 99.1 µM) in data set [6]. Besides, the minimal inhibitory concentration (MIC) was 62.5 µg/mL (≈ 198 µM) in data set [7], 62.5 µg/mL (≈ 198 µM) in data set [8], 31.2 µg/mL (≈ 99.1 µM) in data set [9] and 125 µg/mL (≈ 396 µM) in data set [10].
As for `CC(=O)N1N=C(c2nc(C(C)C)cs2)OC1c1ccc(O)cc1` (stereo not drawn), the MIC is 16 µg/mL (≈ 48.3 µM) in data set [1]; 31.2 µg/mL (≈ 94.3 µM) in data set [2]; 31.2 µg/mL (≈ 94.3 µM) in data set [3]; 31.2 µg/mL (≈ 94.3 µM) in data set [4]; 16 µg/mL (≈ 48.3 µM) in data set [5]; 31.2 µg/mL (≈ 94.3 µM) in [6]. Also, the minimum inhibitory concentration (MIC) in data set [7] turned out to be 31.2 µg/mL (≈ 94.3 µM); in [8], 16 µg/mL (≈ 48.3 µM); in data set [9], 16 µg/mL (≈ 48.3 µM); in [10] it was 125 µg/mL (≈ 377 µM). The result in data set [12] was Active.
On to `CC(=O)N1N=C(c2nc(C(C)C)cs2)OC1c1ccc(N(C)C)cc1` (stereo not drawn), for which the MIC is 31.2 µg/mL (≈ 87.2 µM) in data set [1]; 125 µg/mL (≈ 349 µM) in data set [2]; 31.2 µg/mL (≈ 87.2 µM) in data set [3]; 16 µg/mL (≈ 44.6 µM) in data set [4]; 31.2 µg/mL (≈ 87.2 µM) in data set [5]; 62.5 µg/mL (≈ 174 µM) in data set [6]. The minimal inhibitory concentration (MIC) was 31.2 µg/mL (≈ 87.2 µM) in data set [7], 16 µg/mL (≈ 44.6 µM) in [8], 31.2 µg/mL (≈ 87.2 µM) in [9] and 125 µg/mL (≈ 349 µM) in data set [10].

For orientation: MIC means the lowest concentration found to suppress growth. A high value points to weaker potency.
